Screening results: PubChem, The Scripps Research Institute Molecular Screening Center
Most compounds without a hit are left out; they make up all but 2.6% or so of the library.
OXTR ag = human OXTR agonists, primary screen, fluorescence, CHO-OTR cells, Fluo-8 calcium; AID 2435, 2010; 320,000 tested, 0.32% active; activation, % at 3 µM; Oxytocin receptor (Homo sapiens), P30559; Fluo-8 calcium fluorescence; normalized: DMSO 0%, oxytocin 100%;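 active = activation above the mean of all tested compounds plus 3 SD, cutoff set per screening run, cut at about 20% in these data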;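 also: peak over basal fluorescence ratio from a 100 s FLIPR kinetic read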
OX1R antag-1 = OX1R (HCRTR1) antagonists, primary screen, fluorescence, CHO/OX1R cells, Fluo-8 calcium, orexin A; Orexin/Hypocretin receptor type 1 (Homo sapiens), O43613; Fluo-8 calcium fluorescence; inhibition, % at 5 µM; 330,000 tested, 0.43% active; AID 434989, 2010;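 active = inhibition above its plate's threshold, mean inhibition of all tested compounds on the plate plus 3 SD, cut at about 37% in these data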;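 also: 0% = orexin A challenge wells and 100% = SB-334867-A antagonist wells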
V1aR counter = agonists of human V1a receptor, primary screen, counter-screen for OXTR agonist project, fluorescence, CHO-V1R cells | Fluo-8 calcium fluorescence, agonist mode; 0% DMSO, 100% 3 nM vasopressin | activation, % at 3 µM | 320,000 tested, 0.25% active;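 active = activation above the mean activation of all tested compounds plus 3 SD, per screening run, cut at about 20% in these data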;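 also: signal is peak over basal fluorescence ratio across a 100 second FLIPR read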
Target sequence (P37288 whole entry, looked up): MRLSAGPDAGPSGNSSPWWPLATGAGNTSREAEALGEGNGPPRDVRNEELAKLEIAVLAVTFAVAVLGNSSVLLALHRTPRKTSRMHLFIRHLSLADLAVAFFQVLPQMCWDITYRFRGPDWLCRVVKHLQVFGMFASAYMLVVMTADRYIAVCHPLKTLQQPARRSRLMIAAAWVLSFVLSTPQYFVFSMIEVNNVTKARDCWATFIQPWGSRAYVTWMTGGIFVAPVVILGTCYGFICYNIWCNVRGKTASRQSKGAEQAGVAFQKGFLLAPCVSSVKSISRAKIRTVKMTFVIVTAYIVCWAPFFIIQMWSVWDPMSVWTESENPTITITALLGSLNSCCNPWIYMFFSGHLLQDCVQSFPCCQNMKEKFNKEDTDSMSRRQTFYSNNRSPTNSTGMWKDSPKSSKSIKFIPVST
OXTR potentiator = human OXTR potentiators, primary screen, fluorescence, CHO-OTR cells, Fluo-8 calcium | Oxytocin receptor (Homo sapiens), P30559 | Fluo-8 calcium fluorescence, potentiator mode; 0% = oxytocin EC15, 100% = EC100 | activation, % at 3 µM | 320,000 tested, 0.061% active | AID 2445, 2010;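 active = activation above that plate's cutoff, the mean activation of tested compounds plus 3 SD, cut at about 6.6% in these data, passing the limit was not always enough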;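 also: 100% uses oxytocin at 75 nM as the full agonist control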
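Dosing: Single dose, 3.0 µM nominal final compound concentration | Material: Human OTR in CHO cells | Technique: Kinetic Fluo-8 calcium fluorescence | Benchmarks: EC15 oxytocin alone as 0%, 75 nM oxytocin as 100% | Probe or stimulus: Oxytocin at about EC15, sub-maximal agonist stimulus | Incubation: Compound 6 min at room temperature before oxytocin, 100 s read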
CHO parental Ca = ATP-evoked calcium signal inhibitors, parental CHO, primary screen, counter-screen for OX1R antagonist project, cell-based, fluorescence, Fluo-8 calcium dye; AID 463079, 2010; parental CHO-K1, ATP-induced calcium, Fluo-8 fluorescence; 330,000 tested, 0.63% active; inhibition, % at 5.6 µM;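 active = inhibition above that plate's mean sample inhibition plus 3 SD, cut at about 26% in these data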;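 also: 0% = ATP-challenged DMSO wells and 100% = DMSO wells without ATP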
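Test system: untransfected parental CHO cell line; also added: ATP stimulus; dosing: 5.6 µM, single dose; signal: calcium-sensitive Fluo-8 fluorescence; measure: percent inhibition of ATP-evoked calcium rise, normalized to controls; benchmarks: low control ATP plus DMSO, high control DMSO only; replication: one well per compound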
OX1R antag-2 = antagonists of human orexin 1 receptor (OX1R); 330,000 tested, 1.8% active; Orexin/Hypocretin receptor type 1 (Homo sapiens), O43613; OX1R-expressing cells, FRET antagonist read-out; inhibition, % at 6.6 µM; in the data active = inhibition mostly above about 38%, no sharp cut-off; inactive = mostly below about 40%;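 also: 0% = agonist challenge alone and 100% = reference antagonist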
* marks the source's active call; other numbers are inactive results; + = active, no number.

SMILES | OXTR ag | OX1R antag-1 | V1aR counter | OXTR potentiator | CHO parental Ca | OX1R antag-2
CCN(CC)c1ccc(C(=O)N/N=C/c2ccccc2OC(F)F)cc1 | -2 | 14 | -1 | -6 | -25 | 74*
CC(OC(=O)C1=COCCO1)C(=O)NC1(C#N)CCCCC1 (centres undefined) | 1 | -19 | 1 | 3 | -5 | 3
CCCCOC(=O)CSCC(=O)N1N=C(c2cccs2)CC1c1ccc(F)cc1 (centres undefined) | -2 | -13 | 1 | -1 | 29* | 3
O=C(O)c1cccc(NC(=O)c2ccc3c(c2)C(=O)N(CC2CCCO2)C3=O)c1 (centres undefined) | 1 | -2 | 1 | 1 | 4 | 56*
CC(=O)c1cccc(S(=O)(=O)NCCC(=O)NC2CCCCCC2)c1 | -1 | -4 | 0 | 4 | -13 | 0
COc1ccc(OC)c(NC(=O)NNC(=O)COc2ccc([N+](=O)[O-])cc2)c1 | 0 | -8 | 0 | -9 | -6 | 2
OCCN(CCO)c1ccc(C(c2ccccc2Cl)c2ccc(N(CCO)CCO)cc2Cl)c(Cl)c1 | 0 | 39 | 4 | -10 | 47* | 6
CC1(C)CC(=O)C(=Cc2cn(-c3ccccc3)nc2-c2ccccc2)C(=O)C1 | 0 | -4 | 0 | -2 | -10 | 8
C=C[C@H]1CN2CC[C@H]1C[C@H]2[C@H](O)c1ccnc2ccc(OC)cc12 | -1 | -14 | 0 | -5 | -13 | 13
O=C1/C(=C/c2ccccc2F)SC(=S)N1CC(=O)N1CCCCC1c1cccnc1 (centres undefined) | 1 | -19 | 3 | -13 | -38 | 24
C[C@@H]1CN([C@@H](C)CO)C(=O)c2cc(N(C)C)ccc2O[C@@H]1CN(C)S(C)(=O)=O | 2 | -6 | 2 | -3 | 1 | 4
CC(C)Cc1ccc(C(C)C(=O)OCC(=O)c2c[nH]c3ccccc23)cc1 (centres undefined) | 28* | 39* | 23* | -7 | 75* | 6
COC(=O)c1cc(NC(=O)Nc2cccc(Cl)c2)ccc1Cl | 18 | 46* | 11 | -12 | 14 | 50*
COc1ccc2nc(-c3ccco3)c(-c3ccco3)nc2c1 | -1 | -14 | -1 | -4 | -12 | 29
O=C(Nc1ccc(F)cc1F)c1cc(-c2ccco2)on1 | 1 | -21 | 1 | 2 | 35* | 4
COc1ccc(-c2ccnc3cc(C(=O)O)nn23)cc1 | -1 | -19 | 0 | -2 | 6 | 57*
Cc1ccc(NC(=O)c2ccc(=O)[nH]n2)cc1S(=O)(=O)Nc1ccc(SC(F)F)cc1 | 3 | -14 | 2 | 2 | 1 | 1
Cc1ccc(S(=O)(=O)NC(C(=O)Oc2ccc3c(C)c(Cl)c(=O)oc3c2)c2ccccc2)cc1 (centres undefined) | 1 | -18 | 0 | -4 | -4 | 2
Cc1cccc(-c2cc3nc(C)cc(N4CC(C)CC(C)C4)n3n2)c1 (centres undefined) | -1 | -28 | 1 | -5 | -32 | -12
CC1(c2ccc(OC(F)F)cc2)NC(=O)N(CC(=O)NC2CCCCC2)C1=O (centres undefined) | 5 | -9 | 6 | -6 | -18 | 2
CSc1ccc(S(=O)(=O)NCC(=O)OC2CCOC2=O)cc1[N+](=O)[O-] (centres undefined) | 1 | -13 | 0 | -6 | 3 | 66*
COC(=O)c1cc(C(=O)Nc2ccc(C)cn2)cc([N+](=O)[O-])c1 | -2 | -26 | -1 | -11 | -24 | 50*
Cc1ccc(S(=O)(=O)/N=C2/NC(=O)/C(=C/c3cc([N+](=O)[O-])ccc3O)S2)cc1 | 26* | 43* | 34* | -13 | 48* | 20
CN(C)S(=O)(=O)Oc1ccsc1C(=O)Nc1cccc(Cl)c1Cl | 0 | -26 | 1 | -7 | 46* | 42
C/C(=N\N=c1/sc2ccccc2n1C)c1ccc(N2CCOCC2)cc1 | 0 | -28 | 1 | -4 | -12 | 24
SMILES | OXTR ag | OX1R antag-1 | V1aR counter | OXTR potentiator | CHO parental Ca | OX1R antag-2
CN(CC(=O)Nc1ccccc1Br)C(=O)COc1ccc2ccccc2c1 | 2 | 1 | 2 | -5 | -16 | 41*
O=C(Nc1cccc(C(F)(F)F)c1)C1CCN(S(=O)(=O)c2ccc(N3CCCC3=O)cc2)CC1 | 12 | 48* | 15 | -8 | 73* | 30
CCOC(=O)N1C2C=C(C)[C@@H]2[C@@H]2CC(=O)N21 (some centres undefined) | 1 | -1 | 0 | 2 | -5 | 8
O=C(Nc1ccc(S(=O)(=O)N2CCOCC2)cc1)c1ccc(CN2CCc3ccccc3C2)cc1 | 18 | 69* | 13 | -33 | 51* | 47
CCCOc1ccc(/C=N/NC(=O)CN(c2ccc(OCC)cc2)S(C)(=O)=O)cc1 | -1 | -46 | 0 | -3 | -13 | 5
O=C(CCCN1C(=O)/C(=C/c2cccs2)SC1=S)Nc1ccccc1O | 5 | 0 | 6 | -12 | 14 | 61*
Cc1ccc2c(c1)CCCN2CC(=O)N(C)c1c(N)n(Cc2ccccc2)c(=O)[nH]c1=O | 1 | -16 | 2 | -5 | -3 | 1
Cc1ccc(C(=O)O)cc1NC(=O)C1CCCN1S(=O)(=O)c1cccc2nsnc12 (centres undefined) | 1 | -12 | 1 | 0 | 3 | 52*
O=C1c2ccccc2-c2nc3ccccc3cc21 | -2 | -3 | -1 | 2 | -3 | 58*
COc1ccc(C(=O)N/N=C/c2cccc3cccnc23)cc1 | -1 | -8 | 2 | -14 | -13 | 47
CC(=O)Nc1ccc(NC(=O)C(C)OC(=O)CNS(=O)(=O)/C=C/c2ccc(C)cc2)cc1 (centres undefined) | -1 | -29 | 1 | -13 | -23 | 19
COc1ccc(CNC(=O)c2cc(-c3ccncc3)nc3c(C)cc(C)cc23)cc1OC | 0 | -8 | 0 | -3 | -19 | 48*
c1ccc(CCNc2ncnc3scc(C4COc5ccccc5O4)c23)cc1 (centres undefined) | 0 | 17 | 0 | -3 | 51* | 17
CCOC(=O)C1=C(C)N(CCC(=O)O)C(=O)NC1c1ccccc1Cl (centres undefined) | 1 | -6 | 0 | 8 | -10 | 20
O=C(O)c1ccc2c(c1)S(=O)(=O)c1cc(Cl)ccc1C2=O | 0 | -9 | 0 | -1 | -8 | 32*
Cc1nc2ccccc2n1/N=C/c1ccc([N+](=O)[O-])o1 | 0 | -4 | 0 | -3 | -3 | 36
CCC(OC(=O)CN1C(=O)C(=O)c2ccccc21)C(=O)Nc1ccc(S(N)(=O)=O)cc1 (centres undefined) | 0 | -26 | 0 | -4 | -12 | 50*
Cc1ccc(C(C)C)c(OCCNC(=O)c2ccccc2O)c1 | -2 | -24 | 3 | -17 | -11 | 14
